According to ChEMBL document CHEMBL3351261, “Induction of intrinsic apoptosis pathway in colon cancer HCT-116 cells by novel 2-substituted-5,6,7,8-tetrahydronaphthalene derivatives” (Eur J Med Chem, 2014):
Converted amounts (≈) assume the structure as drawn. The source made the active and inactive calls. The rule behind the calls is not given here.

What was measured:
[1] = tested on: MCF7; test: Cytotoxicity against human MCF7 cells after 48 hrs by MTT method; type: functional, cell-based; details: MCF7, 48 h
[2] = tested on: HeLa; test: Cytotoxicity against human HeLa cells after 48 hrs by MTT method; type: functional, cell-based
[3] = Cytotoxicity against human HCT116 cells after 48 hrs by MTT method; type: functional, cell-based; details: HCT-116, 48 h
[4] = tested on: HepG2; test: Cytotoxicity against human HepG2 cells after 48 hrs by MTT method; type: functional, cell-based; details: HepG2, 48 h
[5] = tested on: HCT-116; test: Induction of DNA fragmentation in human HCT116 cells at IC50 after 30 mins relative to control; type: functional
Outline: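 HCT-116 cells, treated or untreated, were resuspended in TE buffer (10 mM Tris, 1 mM EDTA, pH 8.0) and lysed 30 min in 5 mM Tris, 20 mM EDTA, 0.5% Triton X-100, pH 8.0. Fragmented DNA (supernatant) was separated from intact chromatin (pellet) by centrifugation and quantified with diphenylamine reagent. % fragmentation = supernatant DNA / pellet DNA; three measurements, mean ± SD.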

[6] = tested on: HCT-116; test: Induction of necrosis in human HCT116 cells at IC50 by acridine orange/ethidium bromide staining-based fluorescence microscopy; type: functional
Outline: (§1)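 Treated and untreated HCT-116 cells were stained with acridine orange/ethidium bromide (each 100 µg/ml mix in PBS) and examined under fluorescence microscopy, blinded. Cells with yellow condensed or fragmented nuclei were counted as apoptotic; bright orange chromatin in round nuclei was counted as necrotic. Each is reported as % of the dead-cell population.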

[7] = tested on: HCT-116; test: Induction of apoptosis in human HCT116 cells assessed as increase in total caspase level relative to control; type: functional, cell-based
Outline: (§2)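 HCT-116 cells, treated or untreated, were lysed (pH 7.4) and cleared at 14,000× g, 15 min, 4 °C. Kit-based read-outs: total caspases via Red-VAD-FMK fluorescence (Ex 540/Em 570 nm); caspase-3 colorimetric at 405 nm; caspase-9 via LEHD-pNA cleavage, pNA at 405 nm. Results are fold over untreated cells.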

[8] = tested on: HCT-116; test: Induction of apoptosis in human HCT116 cells at IC50 by acridine orange/ethidium bromide staining-based fluorescence microscopy; type: functional; outline: as §1
[9] = tested on: HCT-116; test: Induction of apoptosis in human HCT116 cells assessed as cytochrome C accumulation by immunoblotting analysis; type: functional, cell-based
Outline: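 HCT-116 cells were lysed in ice-cold buffer (pH 7.4) with NP40, Triton X-100 and protease/phosphatase inhibitors, then cleared at 14,000× g for 15 min at 4 °C; protein was measured by BCA. Soluble protein (20 µg) was dot-blotted on nitrocellulose and probed for cytochrome c, detected with HRP anti-goat antibody and OPD. Dot colour intensity is given as mean % of three replicates.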

[10] = tested on: HCT-116; test: Induction of apoptosis in human HCT116 cells assessed as reduction of mitochondrial membrane potential after 2 hrs by JC-1 staining-based fluorescence assay; type: functional, cell-based
Outline: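 HCT-116 cells in 96-well plates were preloaded with 10 µg/ml JC-1 in HBSS for 30 min at 37 °C, then incubated with or without compound for 2 h at 37 °C. The 590/527 nm emission ratio was read at zero time and at 2 h and expressed as % of the zero-time reading. CCCP served as positive control; mean of three readings ± SD.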

[11] = tested on: HCT-116; test: Induction of apoptosis in human HCT116 cells assessed as increase in caspase-3 level relative to control; type: functional, cell-based; outline: as §2
[12] = tested on: HCT-116; test: Induction of apoptosis in human HCT116 cells assessed as increase in caspase-9 level relative to control; type: functional, cell-based; outline: as §2

Structure (SMILES) | IC50 [1] [µg/mL] | IC50 [2] [µg/mL] | IC50 [3] [µg/mL] | IC50 [4] [µg/mL] | Activity [5] | Activity [6] [%] | Activity [7] | Activity [8] [%] | Activity [9] | Activity [10] | Activity [11] | Activity [12]
COc1ccc(N/C=C\C(=O)c2ccc3c(c2)CCCC3)cc1 | 43.1 (≈ 140 µM) | 46.1 (≈ 150 µM) | 31.8 (≈ 103 µM) | 31.8 (≈ 103 µM) |  |  |  |  |  |  |  | 
CC(=O)O[C@H]1C(=O)[C@@]2(C)[C@H]([C@H](OC(=O)c3ccccc3)[C@]3(O)C[C@H](OC(=O)[C@H](O)[C@@H](NC(=O)c4ccccc4)c4ccccc4)C(C)=C1C3(C)C)[C@]1(OC(C)=O)CO[C@@H]1C[C@@H]2O [PACLITAXEL] | 0.61 (≈ 0.714 µM) | 0.47 (≈ 0.55 µM) | 0.38 (≈ 0.445 µM) | 0.59 (≈ 0.691 µM) | 44% |  |  |  |  |  |  | 
O=C(/C=C\Nc1ccc([N+](=O)[O-])cc1)c1ccc2c(c1)CCCC2 | 28.5 (≈ 88.4 µM) | 48.4 (≈ 150 µM) | 6.8 (≈ 21.1 µM) | 27.4 (≈ 85 µM) | Active | 0 | Active | 77 | Active |  |  | 
O=C(/C=C/N1CCOCC1)c1ccc2c(c1)CCCC2 | 38.6 (≈ 142 µM) | 41.2 (≈ 152 µM) | 7.2 (≈ 26.5 µM) | 18.2 (≈ 67.1 µM) | Active | 0 |  | 77 |  | inactive |  | 
c1ccc(-c2cc3nccc(-c4ccc5c(c4)CCCC5)n3n2)cc1 | 19.9 (≈ 61.2 µM) | 36.2 (≈ 111 µM) | 26.7 (≈ 82 µM) | 37.6 (≈ 116 µM) |  |  |  |  |  |  |  | 
O=C(c1ccc2c(c1)CCCC2)c1coc2c1cc(O)c1ccccc12 | 48.7 (≈ 142 µM) | 40.5 (≈ 118 µM) | 36.2 (≈ 106 µM) | 31.7 (≈ 92.6 µM) |  |  |  |  |  |  |  | 
O=C(/C=C\Nc1ccccc1)c1ccc2c(c1)CCCC2 | 32.2 (≈ 116 µM) | 30.6 (≈ 110 µM) | 41.6 (≈ 150 µM) | 19.9 (≈ 71.7 µM) |  |  |  |  |  |  |  | 
O=C(/C=C\Nc1ccc(Cl)cc1)c1ccc2c(c1)CCCC2 | 28.7 (≈ 92 µM) | 19.9 (≈ 63.8 µM) | 7.9 (≈ 25.3 µM) | 30.3 (≈ 97.2 µM) | Active | 0 |  | 77 |  | inactive |  | 
Cc1ccc(N/C=C\C(=O)c2ccc3c(c2)CCCC3)cc1 | 43.6 (≈ 150 µM) | 28.7 (≈ 98.5 µM) | 42.1 (≈ 144 µM) | 42.7 (≈ 147 µM) |  |  |  |  |  |  |  | 
CN(C)/C=C/C(=O)c1ccc2c(c1)CCCC2 | 29.3 (≈ 128 µM) | 33.4 (≈ 146 µM) | 18.9 (≈ 82.4 µM) | 22.3 (≈ 97.2 µM) |  |  |  |  |  |  |  | 
O=c1[nH]c(=S)[nH]c2nccc(-c3ccc4c(c3)CCCC4)c12 | 18.2 (≈ 58.8 µM) | 25.3 (≈ 81.8 µM) | 0.49 (≈ 1.58 µM) | 27 (≈ 87.3 µM) | Active | 0 | Active | 77 | Active | Active | Active | Active
CC(=O)Nc1ccc(-c2ccc3c(c2)CCCC3)oc1=O | 20.9 (≈ 73.8 µM) | 30.4 (≈ 107 µM) | 8.4 (≈ 29.6 µM) | 45.3 (≈ 160 µM) | Active | 0 |  | 77 |  |  | inactive | Active
O=C(c1ccc2c(c1)CCCC2)c1coc2ccc(O)cc12 | 40.3 (≈ 138 µM) | 41.6 (≈ 142 µM) | 9.5 (≈ 32.5 µM) | 39.2 (≈ 134 µM) | Active | 0 |  | 77 |  | inactive |  | 
O=C(/C=C/N1CCCCC1)c1ccc2c(c1)CCCC2 | 41.1 (≈ 153 µM) | 35.6 (≈ 132 µM) | 35.4 (≈ 131 µM) | 39.1 (≈ 145 µM) |  |  |  |  |  |  |  | 
O=C(Nc1ccc(-c2ccc3c(c2)CCCC3)oc1=O)c1ccccc1 | 27.5 (≈ 79.6 µM) | 38.3 (≈ 111 µM) | 47.7 (≈ 138 µM) | 29.3 (≈ 84.8 µM) |  |  | Active |  | Active |  |  | 
O=c1[nH]c(=O)c2c(-c3ccc4c(c3)CCCC4)ccnc2[nH]1 | 24.4 (≈ 83.2 µM) | 29.1 (≈ 99.2 µM) | 18.6 (≈ 63.4 µM) | 39.9 (≈ 136 µM) |  |  |  |  |  |  |  | 
c1cc(-c2ccc3c(c2)CCCC3)n2ncnc2n1 | 48.2 (≈ 193 µM) | 21.8 (≈ 87.1 µM) | 2.1 (≈ 8.39 µM) | 15.9 (≈ 63.5 µM) | Active | 0 | Active | 77 | Active | Active | Active | inactive
